Source: PubChem BioAssay (several laboratories)
FXIa inh 1536 = human FXIa protease inhibitors, primary screen, biochemical, 1536-well | purified FXIa, Boc-Glu-Ala-Arg-AMC fluorogenic substrate | inhibition, % at 5 µM | Coagulation factor XI (Homo sapiens), P03951 | hit rate 0.14% among 220,000;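 active means inhibition of at least 40%; inactive means inhibition below 40%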;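 further: fluorescence of freed AMC excited at 355 nm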
Thrombin inh = human alpha-thrombin inhibitors, primary screen, counter-screen for coagulation protease inhibitor project, biochemical, 1536-well, fluorogenic AMC substrate; inhibition, % at 5 µM; hit rate 0.26% among 220,000; AID 1046, 2008; Boc-VPR-AMC fluorogenic substrate cleavage;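 active means inhibition at or above 40%; inactive means inhibition below 40%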
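System: Human alpha-thrombin protein | Medium: pH 7.5 Tris (50 mM) with NaCl 150 mM, Tween 20 0.05% | Times: Enzyme reaction carried out at room temperature | Detection: AMC fluorescence, 355/460 nm | Evaluation: Percent inhibition scaled between no-compound controls and no-enzyme blanks | Benchmarks: Enzyme without compound as high, wells lacking enzyme as low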
m-calpain inh = inhibitors of pig calpain II, primary screen, biochemical, fluorogenic peptide substrate, 1536-well. purified calpain II, 30 min. inhibition, % at 16 µM. hit rate 0.37% among 220,000;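 active means inhibition above about 50%, limit read from the data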
KLK5 inh = human KLK5 protease inhibitors, primary screen, biochemical, 1536-well. Kallikrein-5 (Homo sapiens), Q9Y337. recombinant hK5, fluorogenic AMC substrate cleavage. inhibition, % at 5 µM. hit rate 0.59% among 210,000;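 active means inhibition of 40% or more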
FXIIa inh 1536 = human FXIIa protease inhibitors, primary screen, biochemical, 1536-well; Coagulation factor XII (Homo sapiens), P00748; purified FXIIa, Boc-QGR-AMC fluorogenic substrate, 2 h; inhibition, % at 5 µM; hit rate 0.3% among 220,000; in the data active means inhibition above about 40%
Target sequence (P00748 20-372 limits assumed): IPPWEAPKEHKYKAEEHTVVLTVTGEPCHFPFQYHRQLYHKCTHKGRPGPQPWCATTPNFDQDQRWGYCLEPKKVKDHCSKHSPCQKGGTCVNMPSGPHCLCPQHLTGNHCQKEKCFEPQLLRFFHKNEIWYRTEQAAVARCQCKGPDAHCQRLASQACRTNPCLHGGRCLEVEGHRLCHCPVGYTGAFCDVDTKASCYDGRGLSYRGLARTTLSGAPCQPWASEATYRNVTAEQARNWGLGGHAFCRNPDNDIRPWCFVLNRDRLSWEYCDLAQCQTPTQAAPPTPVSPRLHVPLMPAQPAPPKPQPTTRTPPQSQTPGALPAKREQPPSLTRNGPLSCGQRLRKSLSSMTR
Target sequence (P00748 373-615 limits assumed): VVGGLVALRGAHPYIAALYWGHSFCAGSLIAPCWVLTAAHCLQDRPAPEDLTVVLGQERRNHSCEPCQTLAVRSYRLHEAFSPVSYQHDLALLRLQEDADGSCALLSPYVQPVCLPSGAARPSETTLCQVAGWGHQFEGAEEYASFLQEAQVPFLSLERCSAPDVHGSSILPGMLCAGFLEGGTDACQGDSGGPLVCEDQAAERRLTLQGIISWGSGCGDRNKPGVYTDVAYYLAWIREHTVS
Of the large screens only hits and unclear results are named; the others gave an inactive call. Only some compounds are listed: those with a hit (about 1.4% of all), similar ones and a draw of the others.

CCCOc1ccc(C(=O)NCCC(=O)NCCCC(=O)O)cc1	none
N/C(=N\OC(=O)Cc1ccccc1[N+](=O)[O-])c1cccnc1	none
CC1(C)C(=O)Nc2ccccc2N1C(=O)COC(=O)c1cc([N+](=O)[O-])ccc1N	KLK5 inh 48.3
Cc1nnc(SCC(=O)Nc2ccc(Oc3ccccc3)cc2)n1N	none
O=C(Oc1ccc(Cl)c2cccnc12)N1CCCCC1	none
CCN(CC)C(=O)CSc1nc2ccsc2c(=O)n1CCCC(=O)NCCc1ccc(S(N)(=O)=O)cc1	none
Cn1c(Cl)nc2c1c(=O)n(Cc1cccc(Br)c1)c(=O)n2C	Thrombin inh 104.0
CCN1C/C(=N\S(=O)(=O)/N=C2\CN(CC)C(=O)N2CC)N(CC)C1=O	none
CCN1CCCc2cc(CN(CCN3CCOCC3)C(=S)Nc3cccc(OC)c3)ccc21	none
CC(=O)Nc1c(C(=O)O)[nH]c2ccccc12	KLK5 inh 72.5
COc1cc(C=O)ccc1OS(=O)(=O)c1ccccc1[N+](=O)[O-]	none
CC(C)c1ccc(-c2c(C#N)c(N)nc(SCC(=O)N3CCCCCC3)c2C#N)cc1	Thrombin inh 41.1
Cc1cccc(/C=C/C(=O)c2ccc(N3CCOCC3)cc2)c1	m-calpain inh 53
O=C1SCCC1NC(=O)C(c1ccccc1)c1ccccc1 (stereo unspecified)	FXIa inh 1536 60, KLK5 inh 94, FXIIa inh 1536 40
Cc1ccc(C2(c3noc(CN4CCC(c5ccncc5)CC4)n3)CCCC2)cc1	none
CCCn1c(NCc2cccs2)nc2ccccc21	KLK5 inh 56.1
COc1cc(Br)cc(CNc2ccc(F)c([N+](=O)[O-])c2)c1O	m-calpain inh 91.4
COc1ccc(-n2c(CNc3ccc(C)cc3)nnc2SCC(=O)Nc2nc(-c3ccccc3)cs2)cc1	m-calpain inh 68
CCOC(=O)CSc1nnc(CNC(=O)c2ccc(S(=O)(=O)N3CCCC3)cc2)n1C	Thrombin inh 48.2, KLK5 inh 47.9
C=CCSc1nnc(-c2cc3c(-c4ccccc4)nn(C)c3s2)n1C	KLK5 inh 52
CCOc1cc(/C=N/Nc2nc(Nc3ccccc3)nc(N3CCCCC3)n2)ccc1OCC(=O)O	KLK5 inh 45
N#Cc1nc(COc2cccc(Cl)c2)oc1N1CCN(c2ccccc2)CC1	none
Cn1c(N)c(C(=O)COC(=O)CCC2CCCC2)c(=O)n(C)c1=O	m-calpain inh 79.7
CC(=O)NC(=S)Nc1cc(C(F)(F)F)ccc1N1CCOCC1	none
S=C(Nc1ccc(Cl)cc1)Nc1ccc2cn[nH]c2c1	none
C/C(=N\NC(=O)c1cccnc1)c1cc2ccccc2o1	none
Cc1ccc2nc(C)cc(C(=O)OCC(=O)Nc3cccnc3Cl)c2c1	none
N#C/C(=C\c1ccncc1)c1nc2ccccc2[nH]1	none
Cc1ccc(Oc2ccccc2/C=C2\SC(=O)N(C)C2=O)cc1	KLK5 inh 51
Cc1ccc(N2C(=O)c3cccc4cccc(c34)C2=O)cc1	none
CCCCCCSc1nnc(-c2cnn(-c3ccccc3)c2-n2cccc2)n1C	m-calpain inh 56
COc1ccc(CNC(=O)C2CCN(S(=O)(=O)c3ccc(-c4nn[nH]n4)cc3)CC2)cc1	m-calpain inh 51
O=C(CCC(=O)N/N=C/c1cc(Cl)cc(Cl)c1O)NCc1ccccc1	none
Cn1nc(C(F)(F)F)c(CO)c1Sc1ccc(F)cc1	none
CCN1CCCC1CNC1=NCCCCC1 (stereo unspecified)	none
O=C1c2cccc3cccc(c23)C(=O)N1/N=C/c1ccc(O)cc1O	none
Cc1ccc(-c2[nH]ncc2/C=N/n2c(COc3ccccc3C)nc3ccccc3c2=O)cc1	m-calpain inh 61.3
Cc1cccc(-c2nc3c(c(=O)c4ccccc4n3C)c(=O)n2-c2ccccc2)c1	none
C/C(=N\NC(=O)c1ccn(C)n1)c1cccc(NC(=O)c2ccncc2)c1	none
CC(C)(C)NC(=O)C1CCN(S(=O)(=O)c2cccc(C(F)(F)F)c2)CC1	none
O=C(Nc1ccc(Cl)cc1)C1CCCN(S(=O)(=O)c2cnc[nH]2)C1 (stereo unspecified)	none
Cc1ccc(Nc2nc(-c3sc(NC(=O)c4ccco4)nc3C)cs2)cc1	KLK5 inh 53.5
CCN(CC)CCCNC1=C(Cl)C(=O)c2ccccc2C1=O	m-calpain inh 51 (no result: KLK5 inh)
CCCn1c(SCc2nc3ccccc3s2)n[nH]c1=O	m-calpain inh 50.2
O=C(CC1CC2CCC1C2)OCC(=O)c1c[nH]c2ccccc12 (stereo unspecified)	m-calpain inh 79
COCCNC(=O)CSc1nc2ccc(N3CCOCC3)cc2c(=O)n1Cc1ccc(OC)cc1	KLK5 inh 103.1
Cc1ccc(S(=O)(=O)Nc2cc(=O)[nH]c3c2CCC3)cc1	none
Cc1ccc(C(=O)CSc2nc(C)cc(C)c2C(N)=O)cc1	Thrombin inh 104, KLK5 inh 49
COC(=O)c1ccc(C(=O)OC)c(=O)[nH]1	none
COc1ccccc1/C=C/C=N/NC(=O)c1ccc2nc[nH]c2c1	none
Cc1ccccc1NC(=O)c1cccc2nc3ccccc3nc12	FXIIa inh 1536 44
COc1ccc(OC)c(Cc2nnc(CCC(=O)N3CCC(N4CCCCC4)CC3)o2)c1	KLK5 inh 44
CC(C)OC(=O)CSc1nnc(COc2ccc([N+](=O)[O-])cc2)n1C	m-calpain inh 51.7
COc1cc(C(=O)Nc2ccc(S(=O)(=O)Nc3cc(C)on3)cc2)cc(OC)c1OC	KLK5 inh 47
O=C(NC(Cc1ccccc1)C(=O)O)OCc1ccccc1 (stereo unspecified)	none
O=S(=O)(c1ccc(S(=O)(=O)N2CCCC2)cc1)N1CCCCCC1	FXIIa inh 1536 44.4
COc1ccc(-n2c(CCC(=O)O)ccc2-c2ccccc2)cc1	none
CCOC(=O)C[N+]1(C)CCN(C(C)=O)CC1	none
CC(CN1C(C)CCCC1C)OC(=O)c1ccccc1Cl (stereo unspecified)	none
O=C(COC(=O)c1ccc(CSc2ccc(Cl)cc2)cc1)Nc1ccccc1	none
Cc1[nH]c(=O)[nH]c(=O)c1/C=N/NC(=O)[C@@H](N)CC(C)C	FXIIa inh 1536 45
CCOC(=O)c1c(C)n(C)c2ccc(OC(=O)c3ccc(N4C(=O)CCC4=O)cc3)cc12	none
Cc1ccc(NC(=O)/C(CN(C)C)=N\O)cc1	FXIIa inh 1536 41.9
